{
  "source": "ChEMBL document CHEMBL4014343",
  "about": "(J Med Chem, 2017)",
  "key": {"MCF7 [1]": {"system": "MCF7", "experiment": "Antiproliferative activity against human MCF7 cells after 3 days by SRB assay", "type": "functional, cell-based"}, "[2]": {"experiment": "Antiproliferative activity against human LXFL 529L cells after 3 days by SRB assay", "type": "functional, cell-based", "conditions": "Homo sapiens, LXFL 529L, 72 h"}, "[3]": {"experiment": "Solubility of the compound in water by spectrophotometric method", "type": "physicochemical", "outline": "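Ethanol standard solutions define absorbance maxima; aqueous solubility then quantified spectrophotometrically at that maximum by calibration.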"}, "[4]": {"biological_target": "T1, Insulin-like growth factor 1 receptor (Homo sapiens, UniProt P08069)", "T1 sequence (P08069 31-736 limits assumed)": "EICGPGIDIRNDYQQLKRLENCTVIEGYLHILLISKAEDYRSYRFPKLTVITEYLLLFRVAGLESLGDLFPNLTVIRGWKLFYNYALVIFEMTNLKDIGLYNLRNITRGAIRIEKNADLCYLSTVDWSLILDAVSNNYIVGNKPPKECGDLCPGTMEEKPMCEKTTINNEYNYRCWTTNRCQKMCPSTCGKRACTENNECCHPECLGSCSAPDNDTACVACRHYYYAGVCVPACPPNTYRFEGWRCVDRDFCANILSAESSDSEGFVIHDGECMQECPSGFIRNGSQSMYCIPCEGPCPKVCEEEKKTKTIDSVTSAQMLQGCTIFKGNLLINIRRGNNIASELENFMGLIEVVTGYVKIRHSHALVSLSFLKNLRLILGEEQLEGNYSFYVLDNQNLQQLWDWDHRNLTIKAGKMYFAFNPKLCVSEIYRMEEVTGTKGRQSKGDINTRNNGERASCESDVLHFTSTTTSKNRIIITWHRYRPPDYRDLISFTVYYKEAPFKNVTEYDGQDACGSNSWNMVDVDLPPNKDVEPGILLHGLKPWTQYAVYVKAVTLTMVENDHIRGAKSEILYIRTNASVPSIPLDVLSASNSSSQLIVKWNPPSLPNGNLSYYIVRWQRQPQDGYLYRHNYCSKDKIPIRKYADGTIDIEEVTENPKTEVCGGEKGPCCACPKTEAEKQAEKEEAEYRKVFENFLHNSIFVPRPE", "T1 sequence (P08069 741-1367 limits assumed)": "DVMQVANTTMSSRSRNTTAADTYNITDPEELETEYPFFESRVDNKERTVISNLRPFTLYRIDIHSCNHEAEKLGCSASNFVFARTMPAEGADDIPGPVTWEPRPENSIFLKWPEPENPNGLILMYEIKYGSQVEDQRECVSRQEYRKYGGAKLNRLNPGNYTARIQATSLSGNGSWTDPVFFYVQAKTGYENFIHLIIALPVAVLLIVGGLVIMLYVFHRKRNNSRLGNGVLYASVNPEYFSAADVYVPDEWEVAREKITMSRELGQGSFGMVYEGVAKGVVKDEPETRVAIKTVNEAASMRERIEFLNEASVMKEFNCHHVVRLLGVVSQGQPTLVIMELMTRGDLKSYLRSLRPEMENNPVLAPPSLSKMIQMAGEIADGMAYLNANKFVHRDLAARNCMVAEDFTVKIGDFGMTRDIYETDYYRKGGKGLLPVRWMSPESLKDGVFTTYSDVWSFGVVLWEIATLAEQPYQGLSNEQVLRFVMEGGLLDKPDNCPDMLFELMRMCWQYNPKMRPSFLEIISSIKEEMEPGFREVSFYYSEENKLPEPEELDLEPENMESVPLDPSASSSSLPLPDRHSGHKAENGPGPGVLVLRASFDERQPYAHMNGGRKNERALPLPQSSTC", "experiment": "Inhibition of IGF1R (unknown origin) by ADP-Glo assay", "outline": "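Isolated IGF-1R activity measured by luminescent ADP-Glo readout per manufacturer's protocol; IC50 from concentration-response (mean ± deviation reported).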"}, "KM12": {"system": "KM12", "experiment": "Growth inhibition of human KM12 cells incubated for 48 hrs by sulforhodamine B assay", "type": "functional", "conditions": "KM12, 48 h"}, "MCF7 [5]": {"system": "MCF7", "experiment": "Growth inhibition of human MCF7 cells incubated for 48 hrs by sulforhodamine B assay", "type": "functional", "conditions": "MCF7, 48 h"}, "MDA-MB-231": {"system": "MDA-MB-231", "experiment": "Growth inhibition of human MDA-MB-231 cells incubated for 48 hrs by sulforhodamine B assay", "type": "functional", "conditions": "MDA-MB-231, 48 h"}, "BT-549": {"system": "BT-549", "experiment": "Growth inhibition of human BT549 cells incubated for 48 hrs by sulforhodamine B assay", "type": "functional", "conditions": "BT-549, 48 h"}, "[6]": {"biological_target": "T2, Glycogen synthase kinase-3 beta (Homo sapiens, UniProt P49841)", "T2 sequence (P49841 whole entry, the tested form may be a part)": "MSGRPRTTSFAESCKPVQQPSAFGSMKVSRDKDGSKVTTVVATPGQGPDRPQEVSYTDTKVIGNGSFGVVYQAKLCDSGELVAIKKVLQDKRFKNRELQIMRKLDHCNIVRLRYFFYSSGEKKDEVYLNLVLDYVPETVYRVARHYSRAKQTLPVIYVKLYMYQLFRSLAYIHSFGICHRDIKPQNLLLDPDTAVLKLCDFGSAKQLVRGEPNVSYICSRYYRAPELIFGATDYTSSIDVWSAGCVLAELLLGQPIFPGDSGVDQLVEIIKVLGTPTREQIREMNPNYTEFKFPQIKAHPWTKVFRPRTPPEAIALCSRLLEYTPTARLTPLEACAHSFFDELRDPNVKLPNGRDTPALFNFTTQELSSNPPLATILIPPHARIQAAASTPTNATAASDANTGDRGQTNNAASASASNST", "experiment": "Inhibition of human N-terminal GST/His6-tagged GSK3beta (M1 to T420 residues) expressed in baculovirus infected sf9 cells using RBER-IRStide as substrate by filter binding assay"}, "[7]": {"biological_target": "Cyclin-dependent kinase 5/CDK5 activator 1 (Homo sapiens, UniProt Q00535)", "sequence (Q00535 whole entry, the tested form may be a part)": "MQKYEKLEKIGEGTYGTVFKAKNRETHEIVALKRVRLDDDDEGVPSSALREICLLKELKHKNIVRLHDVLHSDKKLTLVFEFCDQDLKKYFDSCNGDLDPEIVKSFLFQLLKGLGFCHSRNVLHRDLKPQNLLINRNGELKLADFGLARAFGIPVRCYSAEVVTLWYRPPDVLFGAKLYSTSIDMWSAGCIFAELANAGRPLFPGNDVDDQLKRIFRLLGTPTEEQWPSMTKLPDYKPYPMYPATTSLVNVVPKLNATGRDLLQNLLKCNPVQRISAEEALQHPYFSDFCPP", "sequence (Q15078 whole entry, further chain, the tested form may be a part)": "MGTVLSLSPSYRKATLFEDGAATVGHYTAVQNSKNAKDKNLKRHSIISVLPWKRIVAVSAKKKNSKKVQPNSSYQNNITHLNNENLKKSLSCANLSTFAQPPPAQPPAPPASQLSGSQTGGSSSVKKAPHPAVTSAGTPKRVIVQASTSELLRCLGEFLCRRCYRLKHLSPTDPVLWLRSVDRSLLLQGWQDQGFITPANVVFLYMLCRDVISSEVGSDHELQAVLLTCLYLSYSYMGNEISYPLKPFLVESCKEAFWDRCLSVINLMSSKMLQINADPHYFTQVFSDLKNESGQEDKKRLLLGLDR", "experiment": "Inhibition of recombinant human N-terminal GST-tagged CDK5 (M1 to P292 residues)/p35NCK (M1 to R307 residues) expressed in baculovirus infected sf9 cells using RB-CTF as substrate by filter binding assay"}, "[8]": {"biological_target": "T1, Insulin-like growth factor 1 receptor", "experiment": "Inhibition of IGF1R phosphorylation at Tyr1161 residue in human MCF7 cells at 10 uM after 1 hr by Hoechst 33258 staining based immunohistochemical analysis", "type": "cell-based", "outline": "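MCF7 treated 1 h (test agent 1 μM; PI3K inhibitor 10 μM; 0.1% DMSO mock), fixed in 4% PFA 15 min, permeabilised/blocked, anti-p-IGF-1R Y1161 (1:200) overnight at 4 °C, Alexa 594 secondary 1 h, nuclei with Hoechst 33258 (1 μg/mL).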"}, "[9]": {"biological_target": "T1, Insulin-like growth factor 1 receptor", "experiment": "Inhibition of IGF1R (unknown origin)"}, "CDK2/Cyclin A2 [10]": {"biological_target": "T3, CDK2/Cyclin A2 (Homo sapiens, UniProt P24941)", "experiment": "Inhibition of full length human C-terminal His6-tagged CDK2/N-terminal GST-tagged CyclinA expressed in baculovirus infected sf21 cells after 10 mins in presence of [gamma32P]ATP by beta counting method"}, "[11]": {"biological_target": "T4, Cyclin-dependent kinase 2/cyclin E1 (Homo sapiens, UniProt P24941)", "experiment": "Inhibition of full length human C-terminal His6-tagged CDK2/N-terminal GST-tagged CyclinE expressed in baculovirus infected sf21 cells after 10 mins in presence of [gamma32P]ATP by beta counting method"}, "[12]": {"biological_target": "T2, Glycogen synthase kinase-3 beta", "experiment": "Inhibition of recombinant GSK3beta (unknown origin) after 10 mins in presence of [gamma32P]ATP by beta counting method", "outline": "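Recombinant kinase with 0.4 μCi [γ-32P]ATP per vial, 10 min at 30 °C; spotted on P81 paper, washed in 0.75% phosphoric acid, counted by β-scintillation. IC50 by linear regression versus solvent control; duplicates, ≥3 independent experiments.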"}, "CDK2/Cyclin A2 [13]": {"biological_target": "T3, CDK2/Cyclin A2", "experiment": "Inhibition of CDK2/CyclinA (unknown origin)"}, "[14]": {"biological_target": "T4, Cyclin-dependent kinase 2/cyclin E1", "experiment": "Inhibition of CDK2/CyclinE (unknown origin)"}, "[15]": {"biological_target": "Cyclin-dependent kinase 4/cyclin D1 (Homo sapiens, UniProt P11802)", "sequence (P11802 whole entry)": "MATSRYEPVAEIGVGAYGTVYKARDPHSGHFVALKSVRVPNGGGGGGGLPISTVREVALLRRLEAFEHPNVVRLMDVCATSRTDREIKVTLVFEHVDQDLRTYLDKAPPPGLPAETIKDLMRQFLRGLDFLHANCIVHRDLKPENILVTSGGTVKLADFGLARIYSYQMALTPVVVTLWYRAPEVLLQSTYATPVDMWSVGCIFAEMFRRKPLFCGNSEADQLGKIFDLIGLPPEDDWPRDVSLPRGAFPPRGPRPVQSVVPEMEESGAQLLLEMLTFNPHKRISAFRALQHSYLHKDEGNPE", "sequence (P24385 whole entry, further chain)": "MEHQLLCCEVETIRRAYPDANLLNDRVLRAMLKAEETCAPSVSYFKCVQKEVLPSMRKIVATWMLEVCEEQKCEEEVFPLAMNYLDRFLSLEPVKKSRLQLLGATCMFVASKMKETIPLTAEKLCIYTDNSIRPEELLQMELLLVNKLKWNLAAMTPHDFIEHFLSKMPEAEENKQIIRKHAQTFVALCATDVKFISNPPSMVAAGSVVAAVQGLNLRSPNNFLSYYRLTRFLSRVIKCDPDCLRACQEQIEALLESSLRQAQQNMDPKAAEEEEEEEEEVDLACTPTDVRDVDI", "experiment": "Inhibition of CDK4/Cyclin D1 (unknown origin)"}},
  "note": "Activity calls are given as the source filed them. No cut-off for these calls is given here.",
  "data": [
    {"smiles": "CN1CCN(CCO/N=C2/C(=C3/C(=O)Nc4ccccc43)Nc3ccccc32)CC1.Cl", "values": [
      {"measurement": "IC50", "setting": "MCF7 [1]; mcf7", "result": 0.85, "unit": "µM"},
      {"measurement": "IC50", "setting": "[2]", "result": 1.1, "unit": "µM"},
      {"measurement": "solubility", "setting": "[3]", "result": "> 25", "unit": "mg/mL"},
      {"measurement": "IC50", "setting": "[4]", "result": 0.169, "unit": "µM"},
      {"measurement": "GI50", "setting": "KM12", "result": 0.08, "unit": "µM"},
      {"measurement": "GI50", "setting": "MCF7 [5]", "result": 0.59, "unit": "µM"},
      {"measurement": "GI50", "setting": "MDA-MB-231", "result": 2.14, "unit": "µM"},
      {"measurement": "GI50", "setting": "BT-549", "result": 3.19, "unit": "µM"}
    ]},
    {"smiles": "CN1CCN(CCO/N=C2/C(=C3/C(=O)Nc4cc(Br)ccc43)Nc3ccccc32)CC1", "values": [
      {"measurement": "IC50", "setting": "[6]", "result": 0.005, "unit": "µM"},
      {"measurement": "IC50", "setting": "[7]", "result": 0.5, "unit": "µM"}
    ]},
    {"smiles": "O=c1cc(N2CCOCC2)oc2c(-c3ccccc3)cccc12", "values": [
      {"measurement": "inhibition", "setting": "[8]", "result": "Active"}
    ]},
    {"smiles": "O=C1Nc2ccccc2/C1=C1/Nc2ccccc2C1=O", "note": "[INDIRUBIN]", "values": [
      {"measurement": "IC50", "setting": "[9]", "result": "> 1000", "unit": "µM"},
      {"measurement": "IC50", "setting": "MCF7 [1]; Homo sapiens, MCF7, 72 h", "result": 9.91, "unit": "µM"},
      {"measurement": "IC50", "setting": "CDK2/Cyclin A2 [10]", "result": 2.2, "unit": "µM"},
      {"measurement": "IC50", "setting": "[11]", "result": 7.5, "unit": "µM"},
      {"measurement": "IC50", "setting": "[12]", "result": 0.6, "unit": "µM"},
      {"measurement": "IC50", "setting": "CDK2/Cyclin A2 [13]", "result": 7.5, "unit": "µM"},
      {"measurement": "IC50", "setting": "[14]", "result": 2.2, "unit": "µM"},
      {"measurement": "IC50", "setting": "[15]", "result": 12, "unit": "µM"}
    ]}
  ]
}
